{"source": "paper PMC4723301", "about": "(Experimental biology and medicine (Maywood, N.J.), 2015)", "key": {"Cyp 2C9": {"target": "Cyp 2C9 (Homo sapiens, UniProt P11712)", "sequence (P11712 whole entry)": "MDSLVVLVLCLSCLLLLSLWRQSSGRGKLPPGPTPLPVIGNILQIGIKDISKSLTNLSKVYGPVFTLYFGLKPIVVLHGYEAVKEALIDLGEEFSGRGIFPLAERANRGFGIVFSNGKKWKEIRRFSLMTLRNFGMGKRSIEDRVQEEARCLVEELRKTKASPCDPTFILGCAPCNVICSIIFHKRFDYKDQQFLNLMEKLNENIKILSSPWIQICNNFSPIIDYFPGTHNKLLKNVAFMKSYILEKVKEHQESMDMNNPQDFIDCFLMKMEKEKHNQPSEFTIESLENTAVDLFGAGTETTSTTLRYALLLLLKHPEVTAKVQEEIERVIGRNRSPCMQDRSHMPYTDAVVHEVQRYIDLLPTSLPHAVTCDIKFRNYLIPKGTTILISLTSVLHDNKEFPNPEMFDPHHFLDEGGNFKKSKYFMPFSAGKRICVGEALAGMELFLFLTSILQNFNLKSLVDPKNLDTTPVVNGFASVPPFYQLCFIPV", "settings": "24 h, 10 μM"}, "hepatocytes [1]": {"tested_on": "hepatocytes", "experiment": "Apoptosis, cytochrome C biosensor in sentinel hepatocytes", "format": "cell-based, human", "settings": "for Effect on hepatocellular apoptosis biosensor: 600 μM caffeine, 28 days"}, "LX-2 stellate cells": {"tested_on": "LX-2 stellate cells", "experiment": "LX-2 stellate cell migration in SQL-SAL", "format": "cell-based, human", "settings": "30 nM methotrexate, days 4 and 7, vs vehicle control (p ≤ 0.05)"}, "[2]": {"tested_on": "human alpha- smooth muscle actin (alpha-SMA)", "experiment": "Indirect immunofluorescence of alpha-SMA in SQL-SAL", "format": "cell-based", "in_short": "(§1)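 Human liver model in a perfused microfluidic device: primary hepatocytes, EA.hy926, U937 and LX-2 cells, with the LX-2 cells in collagen. The LX-2 cells are transduced with pLVX-IRES-mito-mKate2 for identification. Perfusion at 5 µL/h with HMM plus 100 nM dexamethasone at 37℃, 5% CO2; test compound in 1% DMSO. On day 21, paraformaldehyde-fixed and stained by indirect immunofluorescence. Value is the ratio of average cellular antibody intensity in stellate versus non-stellate cells; equal-variance t-test.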"}, "[3]": {"tested_on": "collagen type 1, alpha 2 (COL1A2)", "experiment": "Indirect immunofluorescence of COL1A2 in SQL-SAL", "format": "cell-based, human", "settings": "30nM methotrexate, day 21, relative to vehicle control (p ≤ 0.05)", "in_short": "as §1"}, "LX2 cultures": {"tested_on": "LX2 cultures", "settings": "human"}, "SQL-SAL [4]": {"tested_on": "SQL-SAL", "experiment": "LDH leakage in efflux media of SQL-SAL devices", "settings": "for Days with significant LDH release (p≤0.05): vs vehicle"}, "SQL-SAL [5]": {"tested_on": "SQL-SAL", "experiment": "Urea secretion in efflux media of SQL-SAL devices"}, "SQL-SAL [6]": {"tested_on": "SQL-SAL", "experiment": "Albumin secretion in efflux media of SQL-SAL devices"}, "hepatocytes [7]": {"tested_on": "hepatocytes", "experiment": "Mitochondrial-targeted ROS biosensor in sentinel hepatocytes", "format": "cell-based, human", "settings": "troglitazone, measured over 24 h"}, "hepatocytes [8]": {"tested_on": "hepatocytes", "experiment": "Bile", "format": "cell-based, human", "settings": "50 μM troglitazone, day 10 devices, 10-min intervals for 60 min, vs vehicle (1% DMSO)"}, "SQL-SAL [9]": {"tested_on": "SQL-SAL", "settings": "human, 180 μM"}, "SQL-SAL [10]": {"tested_on": "SQL-SAL", "experiment": "SQL-SAL toxicity testing, overall response", "settings": "28μM troglitazone, over 21 days"}, "[11]": {"experiment": "Urea secretion in efflux media of SQL-SAL devices", "settings": "human"}, "[12]": {"experiment": "Albumin secretion in efflux media of SQL-SAL devices", "settings": "human"}, "hepatocytes [13]": {"tested_on": "hepatocytes", "experiment": "Hepatocyte area by HCA in SQL-SAL", "settings": "200 μM trovafloxacin (40 × Cmax) with 1 μg/mL LPS"}, "[14]": {"settings": "28 μM troglitazone versus caffeine control"}, "[15]": {"settings": "180 μM troglitazone, starting at day 1 of treatment"}}, "data": [{"smiles": "O=C(O)Cc1ccccc1Nc1c(Cl)cccc1Cl", "note": "[Diclofenac, diclofenac]", "values": [{"measurement": "Metabolite found in efflux media (AUC)", "setting": "Cyp 2C9", "value": "36943 ±28302"}]}, {"smiles": "Cn1c(=O)c2c(ncn2C)n(C)c1=O", "note": "[caffeine]", "values": [{"measurement": "Effect on hepatocellular apoptosis biosensor", "setting": "hepatocytes [1]", "value": "no appreciable effect"}, {"measurement": "Effect on hepatocellular apoptosis biosensor", "setting": "hepatocytes [1]; listed as Caffeine", "value": "no significant effect"}]}, {"smiles": "CN(Cc1cnc2nc(N)nc(N)c2n1)c1ccc(C(=O)N[C@@H](CCC(=O)O)C(=O)O)cc1", "note": "[methotrexate]", "values": [{"measurement": "LX-2 stellate cells proximal to the hepatocyte layer", "setting": "LX-2 stellate cells", "value": "significantly accumulate"}, {"measurement": "Expression of human alpha-SMA in LX-2 stellate cells", "setting": "[2]; 30nM methotrexate, day 21, relative to vehicle control (p ≤ 0.05)", "value": "increased"}, {"measurement": "alpha-SMA expression in hepatocytes", "setting": "[2]; methotrexate treatment", "value": "increased"}, {"measurement": "Expression of collagen, type 1, alpha 2 (COL1A2) in LX-2 stellate cells", "setting": "[3]", "value": "increased"}, {"measurement": "maximum tolerated concentration", "setting": "LX2 cultures", "value": 100, "unit": "nM"}]}, {"smiles": "CS(=O)(=O)Nc1ccc([N+](=O)[O-])cc1Oc1ccccc1", "note": "[nimesulide]", "values": [{"measurement": "Apoptotic hepatocytes", "setting": "hepatocytes [1]; 210 μM nimesulide (10 × Cmax)", "value": "rapid increase"}, {"measurement": "Effect on LDH", "setting": "SQL-SAL [4]; 210 μM nimesulide (10 × Cmax)", "value": "rapid release"}, {"measurement": "Change in urea", "setting": "SQL-SAL [5]; 210 μM nimesulide (10 × Cmax)", "value": "decreases"}, {"measurement": "Change in albumin", "setting": "SQL-SAL [6]; 210 μM nimesulide (10 × Cmax)", "value": "decreases"}]}, {"smiles": "Cc1c(C)c2c(c(C)c1O)CCC(C)(COc1ccc(CC3SC(=O)NC3=O)cc1)O2", "note": "(stereo not shown) [troglitazone]", "values": [{"measurement": "Induction of apoptosis (loss of mitochondrial cytochrome C biosensor intensity) began on day", "setting": "hepatocytes [1]; 28 μM troglitazone", "value": 10, "unit": "days"}, {"measurement": "Induction of apoptosis (loss of mitochondrial cytochrome C biosensor intensity) began on day", "setting": "hepatocytes [1]; 180 μM troglitazone", "value": 1, "unit": "days"}, {"measurement": "Days with significant levels (p ≤ 0.05) of apoptosis, cytochrome C biosensor", "setting": "hepatocytes [1]; troglitazone 28 μM", "value": "16 to 28", "unit": "days"}, {"measurement": "Days with significant levels (p ≤ 0.05) of apoptosis, cytochrome C biosensor", "setting": "hepatocytes [1]; troglitazone 180 μM", "value": "1 to 15", "unit": "days"}, {"measurement": "ROS, mitochondrial-targeted ROS biosensor", "setting": "hepatocytes [7]", "value": "increase in ROS"}, {"measurement": "CMFDA uptake and canalicular efflux", "setting": "hepatocytes [8]", "value": "slower uptake and inhibition of efflux"}, {"measurement": "Acute toxicity produced within", "setting": "SQL-SAL [9]", "value": "2 to 4", "unit": "days"}, {"measurement": "Toxic response", "setting": "SQL-SAL [10]", "value": "gradual and much delayed toxic response"}, {"measurement": "Overt cytotoxicity, measured as LDH release, delayed until day", "setting": "SQL-SAL [4]; 28 μM (4 × Cmax) troglitazone, continuous perfusion, vs 600 μM caffeine", "value": 13, "unit": "days"}, {"measurement": "Overt cytotoxicity, measured as LDH release, found on day", "setting": "SQL-SAL [4]; 180 μM (30 × Cmax) troglitazone, continuous perfusion, vs 600 μM caffeine", "value": 4, "unit": "days"}, {"measurement": "Peak LDH release", "setting": "SQL-SAL [4]; troglitazone 180nM (30 × Cmax)", "value": "~4", "unit": "days"}, {"measurement": "Days with significant LDH release (p≤0.05)", "setting": "SQL-SAL [4]; troglitazone 180nM (30 × Cmax)", "value": "4 to 6", "unit": "days"}, {"measurement": "Peak LDH loss", "setting": "SQL-SAL [4]; troglitazone 28 μM (4 × Cmax)", "value": "~13", "unit": "days"}, {"measurement": "Days with significant LDH release (p≤0.05)", "setting": "SQL-SAL [4]; troglitazone 28 μM (4 × Cmax)", "value": "13 to 15", "unit": "days"}, {"measurement": "half-life at 28 μM", "setting": "[11]", "value": "~288", "unit": "h"}, {"measurement": "half-life at 180 μM", "setting": "[11]", "value": "~72", "unit": "h"}, {"measurement": "Change in urea", "setting": "SQL-SAL [5]; [14]", "value": "gradual decrease"}, {"measurement": "Change in urea", "setting": "SQL-SAL [5]; [15]", "value": "sharp decrease"}, {"measurement": "Days with significant decline in urea secretion (p ≤ 0.05)", "setting": "SQL-SAL [5]; troglitazone 28 μM (4 × Cmax)", "value": "4 to 28", "unit": "days"}, {"measurement": "Days with significant decline in urea secretion (p ≤ 0.05)", "setting": "SQL-SAL [5]; troglitazone 180μM (30 × Cmax)", "value": "4 to 10", "unit": "days"}, {"measurement": "half-life at 28 μM", "setting": "[12]", "value": "~264", "unit": "h"}, {"measurement": "half-life at 180 μM", "setting": "[12]", "value": "~72", "unit": "h"}, {"measurement": "Change in albumin", "setting": "SQL-SAL [6]; [14]", "value": "gradual decrease"}, {"measurement": "Change in albumin", "setting": "SQL-SAL [6]; [15]", "value": "sharp decrease"}, {"measurement": "Days with significant decline in albumin secretion (p≤ 0.05)", "setting": "SQL-SAL [6]; troglitazone 28 μM (4 × Cmax)", "value": "18 to 28", "unit": "days"}, {"measurement": "Days with significant decline in albumin secretion (p≤ 0.05)", "setting": "SQL-SAL [6]; troglitazone 180μM (30 × Cmax)", "value": "4 to 10", "unit": "days"}]}, {"smiles": "N[C@@H]1[C@H]2CN(c3nc4c(cc3F)c(=O)c(C(=O)O)cn4-c3ccc(F)cc3F)C[C@@H]12", "note": "[trovafloxacin]", "values": [{"measurement": "LDH leakage", "setting": "SQL-SAL [4]; 200 μM (40 × Cmax) trovafloxacin co-incubated with 1 μg/mL LPS, 3 and 5 days", "value": "Increased LDH leakage"}, {"measurement": "Change in hepatocyte area", "setting": "hepatocytes [13]", "value": "decrease in hepatocyte area"}]}]}
